Test results as given in ChEMBL document CHEMBL1126602, “L-beta-(2S,4S)- and L-alpha-(2S,4R)-dioxolanyl nucleosides as potential anti-HIV agents: asymmetric synthesis and structure-activity relationships” (J Med Chem, 1993).

How the values were obtained:
Vero = experiment: Cytotoxic effect against vero cells.; format: cell-based; settings: Chlorocebus sabaeus
Procedure, shortened: (§1)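 Uninfected cells were cultured with or without drug: PHA-stimulated human PBM cells for 6 days, Vero cells for 3 days, CEM cells for 6 days. Cells were then counted with trypan blue. Compounds came from 40 mM DMSO stocks diluted in medium (final DMSO below 0.25%). IC50 was derived from a median effect plot.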

[1] = Cytotoxicity against uninfected PHA-stimulated peripheral blood mononuclear (PBM) cells; format: cell-based; settings: Homo sapiens; procedure, shortened: as §1
[2] = test system: Human immunodeficiency virus 1; experiment: Effective concentration against HIV-1 strain LAV in human peripheral blood mononuclear (PBM) cells.; format: functional, organism-based
Procedure, shortened: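 Mitogen-stimulated human PBM cells infected with HIV-1 LAV at MOI 0.1 (set by limiting dilution in PBM cells). Compounds were added about 45 min after infection, diluted in medium from 40 mM DMSO stocks (final DMSO below 0.25%). Read-out was supernatant reverse transcriptase (RT) level. EC50 was taken from a median effect plot of dose-effect data.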

CCRF-CEM [3] = experiment: Effective concentration for inhibition of virus production in human CEM cells; format: functional, cell-based
CCRF-CEM [4] = experiment: Cytotoxicity against uninfected PHA-stimulated CEM cells; format: cell-based; settings: Homo sapiens; procedure, shortened: as §1

Question: What does the source list for `Nc1ccn([C@H]2CO[C@H](CO)O2)c(=O)n1`?
Answer: IC50 (Vero): 16.8 µM; IC50 [1]: > 10 µM; EC50 [2]: 1.3 µM

Question: Which IC50 [1] does the source give for `Cc1cn([C@H]2C[C@H](N=[N+]=[N-])[C@@H](CO)O2)c(=O)[nH]c1=O` [ZIDOVUDINE] here?
Answer: > 100 µM

Question: For `Nc1nc(Cl)nc2c1ncn2[C@H]1CO[C@H](CO)O1`, which EC50 [2] is on record?
Answer: 1.27 µM

Question: What does the source list for `Nc1ccn([C@@H]2CO[C@H](CO)O2)c(=O)n1` [TROXACITABINE]?
Answer: IC50 (Vero): 0.1 µM; IC50 [1]: > 10 µM; EC50 [2]: 0.002 µM

Question: For `Nc1nc(N)c2ncn([C@H]3CO[C@H](CO)O3)c2n1`, which EC50 [2] is on record?
Answer: 42.1 µM

Question: For `Nc1nc(Cl)nc2c1ncn2[C@@H]1CO[C@H](CO)O1`, which EC50 [2] is on record?
Answer: 34.7 µM

Question: Which results are given for `Nc1ccn([C@H]2CO[C@@H](CO)O2)c(=O)n1`?
Answer: IC50 [1]: 62 µM; EC50 (CCRF-CEM [3]): 0.009 µM; EC50 [2]: 0.016 µM; IC50 (CCRF-CEM [4]): 12.8 µM

Question: Which results are given for `Nc1nc(O)c2ncn([C@H]3CO[C@H](CO)O3)c2n1`?
Answer: IC50 (Vero): > 100 µM; IC50 [1]: > 100 µM; EC50 [2]: 102 µM

Question: Which EC50 [2] does the source give for `Nc1nc(N)c2ncn([C@@H]3CO[C@H](CO)O3)c2n1` here?
Answer: 0.014 µM

Question: Which IC50 (Vero) does the source give for `Nc1nc(O)c2ncn([C@@H]3CO[C@H](CO)O3)c2n1` here?
Answer: > 100 µM

Question: And the IC50 [1]?
Answer: > 100 µM

Question: What about the EC50 [2] of the same molecule?
Answer: 17.5 µM
